Key:
Rattus norvegicus [1] = assay: Inhibition of pentagastrin stimulated gastric acid secretion in anesthetized rat on iv administration of the compound.; format: functional; conditions: Stomach
Method in brief: (§1)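 Anaesthetized rat with lumen-perfused stomach; acid secretion induced by pentagastrin; compound given intravenously; inhibition of acid output recorded.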

Canis familiaris [2] = assay: % inhibition of Histamine-stimulated gastric acid secretion in Heidenhain pouch dog 4 uM/kg, on peroral administration of the compound.; format: functional, Canis lupus familiaris, Stomach
Method in brief: (§2)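 Heidenhain pouch dogs with histamine-stimulated acid secretion; compound given orally as a dry powder in a hard gelatin capsule; inhibition of acid secretion measured.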

[3] = biological target: Potassium-transporting ATPase (Sus scrofa, UniProt P19156); assay: Inhibition of K+ stimulated gastric ATPase activity; format: tissue-based, Stomach
Method in brief: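 K+-stimulated ATPase activity measured in a lyophilized gastric vesicle preparation at pH 7; enzyme concentration estimated at around 2 nM from 32P-ATP binding.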

Canis familiaris [4] = assay: % inhibition of Histamine-stimulated gastric acid secretion in Heidenhain pouch dog 1 uM/kg, on iv administration of the compound.; format: functional, Canis lupus familiaris, Stomach
Canis familiaris [5] = assay: % inhibition of Histamine-stimulated gastric acid secretion in Heidenhain pouch dog at 4 uM/kg, on peroral administration of the compound.; format: functional, Canis lupus familiaris, Stomach; method in brief: as §2
Rattus norvegicus [6] = assay: Inhibition of pentagastrin stimulated gastric acid secretion in anesthetized rat at 10 uM/kg, on iv administration of the compound.; format: functional, Stomach; method in brief: as §1
Canis familiaris [7] = assay: % inhibition of Histamine-stimulated gastric acid secretion in Heidenhain pouch dog at 1 uM/kg, on peroral administration of the compound.; format: functional, Canis lupus familiaris, Stomach; conditions: in the assay text read “on iv administration” for “on peroral administration”
[8] = biological target: T1, Potassium-transporting ATPase (Rattus norvegicus) (UniProt P09626+P18598); assay: Inhibition of pentagastrin stimulated gastric acid secretion in anesthetized rat 10 uM/kg, on iv administration of the compound.; format: functional, organism-based; conditions: Stomach; method in brief: as §1
[9] = biological target: T1, Potassium-transporting ATPase (Rattus norvegicus); assay: Inhibition of pentagastrin stimulated gastric acid secretion in anesthetized rat at 10 uM/kg; format: functional; conditions: Stomach; 10 umol/kg; method in brief: as §1
Canis familiaris [10] = assay: % inhibition of Histamine-stimulated gastric acid secretion in Heidenhain pouch dog at 4 uM/kg; format: functional, Canis lupus familiaris, Stomach
Canis familiaris [11] = assay: % inhibition of Histamine-stimulated gastric acid secretion in Heidenhain pouch dog at 1 uM/kg; format: functional, Canis lupus familiaris, Stomach
Canis familiaris [12] = assay: % inhibition of Histamine-stimulated gastric acid secretion in Heidenhain pouch dog at 1 umol/kg on iv administration of the compound.; format: functional; conditions: Canis lupus familiaris, Stomach
Canis familiaris [13] = assay: Histamine-stimulated gastric acid secretion in Heidenhain pouch dog at 1uM/Kg, on iv administration of the compound; format: functional, Canis lupus familiaris, Stomach
Canis familiaris [14] = assay: Histamine-stimulated gastric acid secretion in Heidenhain pouch dog at 4uM/Kg, on oral administration of the compound
Canis familiaris [15] = assay: % inhibition of Histamine-stimulated gastric acid secretion in Heidenhain pouch dog at1uM/kg, on iv administration of the compound.; format: functional, Canis lupus familiaris, Stomach
[16] = biological target: Potassium-transporting ATPase (Sus scrofa) (UniProt P18434+P19156); assay: Inhibition of K+ stimulated gastric ATPase activity at 100 uM[…]; format: tissue-based; conditions: Stomach

Potassium-transporting ATPase, sequence (P18434 whole entry): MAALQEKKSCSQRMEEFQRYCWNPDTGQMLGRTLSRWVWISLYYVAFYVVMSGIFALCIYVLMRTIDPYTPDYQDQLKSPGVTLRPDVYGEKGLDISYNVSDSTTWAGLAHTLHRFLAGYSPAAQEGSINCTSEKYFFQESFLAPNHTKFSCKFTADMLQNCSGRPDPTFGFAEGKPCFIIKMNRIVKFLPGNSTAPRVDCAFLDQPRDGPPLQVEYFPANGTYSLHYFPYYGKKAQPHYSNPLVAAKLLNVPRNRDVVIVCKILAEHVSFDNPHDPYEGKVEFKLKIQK
Potassium-transporting ATPase, sequence (P19156 whole entry): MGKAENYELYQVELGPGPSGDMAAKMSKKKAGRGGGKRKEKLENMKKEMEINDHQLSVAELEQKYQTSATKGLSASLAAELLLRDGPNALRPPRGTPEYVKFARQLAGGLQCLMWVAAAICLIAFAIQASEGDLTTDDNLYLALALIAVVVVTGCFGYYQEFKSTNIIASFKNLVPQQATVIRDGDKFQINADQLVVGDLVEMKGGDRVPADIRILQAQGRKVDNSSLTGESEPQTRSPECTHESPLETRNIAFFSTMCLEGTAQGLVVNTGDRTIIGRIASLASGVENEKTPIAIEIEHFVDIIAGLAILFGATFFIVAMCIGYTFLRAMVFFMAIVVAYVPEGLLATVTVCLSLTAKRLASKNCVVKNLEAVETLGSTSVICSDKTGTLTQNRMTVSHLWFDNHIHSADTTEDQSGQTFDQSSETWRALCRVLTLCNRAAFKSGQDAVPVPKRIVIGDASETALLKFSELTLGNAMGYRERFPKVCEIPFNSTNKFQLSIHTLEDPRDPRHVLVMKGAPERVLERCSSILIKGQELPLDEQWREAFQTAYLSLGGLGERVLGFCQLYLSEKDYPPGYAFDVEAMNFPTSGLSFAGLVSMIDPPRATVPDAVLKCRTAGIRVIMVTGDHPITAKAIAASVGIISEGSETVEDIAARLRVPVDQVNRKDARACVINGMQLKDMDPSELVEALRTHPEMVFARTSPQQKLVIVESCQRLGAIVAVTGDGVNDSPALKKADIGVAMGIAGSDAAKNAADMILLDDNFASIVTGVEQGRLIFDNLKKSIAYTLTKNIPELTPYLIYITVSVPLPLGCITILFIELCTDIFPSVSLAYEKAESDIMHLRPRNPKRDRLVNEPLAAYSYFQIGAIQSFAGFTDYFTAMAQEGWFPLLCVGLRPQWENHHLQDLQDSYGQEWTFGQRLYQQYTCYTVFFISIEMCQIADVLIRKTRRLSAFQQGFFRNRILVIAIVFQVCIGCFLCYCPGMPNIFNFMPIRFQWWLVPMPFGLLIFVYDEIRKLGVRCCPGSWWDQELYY

Row | Compound | IC50 [3] [nM] | inhibition [9] [%] | also measured
1 | Cc1cc(F)ccc1Nc1nc(N(C)c2ccccc2)c2ccccc2n1 | 21 | – | ED50 (Rattus norvegicus [1]): 1.94 µmol/kg; Inhibition (Canis familiaris [2]): 0%; Inhibition (Canis familiaris [4]): 79%
2 | Cc1ccccc1Nc1nc(N(C)c2ccccc2)c2sccc2n1 | 19 | – | Inhibition (Canis familiaris [5]): 12%; Inhibition (Rattus norvegicus [6]): 50%; Inhibition (Canis familiaris [7]): 84%
3 | Cc1cc(O)ccc1Nc1nc(N(C)c2ccccc2)c2ccccc2n1 | 1070 | – | inhibition [8]: 23%
4 | Cc1ccccc1Nc1nc(N)nc2c(C)cccc12 | 240 | 48 | –
5 | CNc1nc2c(C)cccc2c2c1CCN2c1ccccc1C | 180 | – | –
6 | CN(c1ccccc1)c1nc(N)nc2ccccc12 | 3300 | 17 | –
7 | CN(c1ccccc1)c1nc(Nc2ccccc2)nc2ccccc12 | 65 | – | ED50 (Rattus norvegicus [1]): 2.35 µmol/kg
8 | COc1cccc2c(N(C)c3ccccc3)nc(Nc3ccccc3C)nc12 | 42 | – | ED50 (Rattus norvegicus [1]): 1.39 µmol/kg; Inhibition (Canis familiaris [10]): 44%; Inhibition (Canis familiaris [11]): 79%
9 | Cc1ccccc1Nc1nc(Nc2ccccc2C)c2ccccc2n1 | 600 | – | –
10 | COc1ccc(Nc2nc(N(C)c3ccccc3)c3ccccc3n2)c(C)c1 | 360 | – | –
11 | COc1cccc2c(Nc3ccccc3C)nc(N)nc12 | 80 | – | inhibition in vivo at 1 µmol/kg (Canis familiaris [12]): 39%; ED50 (Rattus norvegicus [1]): 7.11 µmol/kg; Inhibition (Canis familiaris [5]): 0%
12 | Cc1ccccc1Nc1nc(NCCc2ccccc2)nc2ccccc12 | 810 | 31 | –
13 | COc1cccc2c(Nc3ccccc3C)nc(Nc3ccccc3C)nc12 | 2500 | – | –
14 | CCCC(=O)c1cnc2c(OC)cccc2c1Nc1ccccc1C | – | – | ED50 (Canis familiaris [13]): 0.26 µmol/kg; ED50 (Canis familiaris [14]): 1.6 µmol/kg
15 | CCN(c1ccccc1)c1nc(Nc2ccccc2C)nc2ccccc12 | 320 | 59 | –
16 | COc1cccc2c(Nc3ccccc3C)nc(N3CCCC3)nc12 | 30000 | 31 | –
17 | Cc1ccccc1Nc1nc(N(C)c2ccc(F)cc2)c2ccccc2n1 | 120 | – | Inhibition (Rattus norvegicus [6]): 62%
18 | Cc1cc(F)ccc1Nc1nc(N(C)c2ccccc2)c2cccc(OCCCN3CCOCC3)c2n1 | 50 | – | inhibition [8]: 73%; Inhibition (Canis familiaris [2]): 0%

Row | Compound | IC50 [3] [nM] | inhibition [9] [%] | also measured
19 | Cc1ccccc1Nc1nc(N(C)c2ccccc2)c2ccccc2n1 | 22 | 79 | Inhibition (Canis familiaris [5]): 0%; Inhibition (Canis familiaris [15]): 74%
20 | Cc1ccccc1Nc1nc(Nc2ccccc2)c2ccccc2n1 | 940 | – | –
21 | COc1cccc2c(Nc3ccccc3C)nc(N(C)c3ccccc3)nc12 | 590 | 37 | –
22 | CN(c1ccccc1)c1nc(N(C)c2ccccc2)c2ccccc2n1 | 67 | – | ED50 (Rattus norvegicus [1]): 2.81 µmol/kg; Inhibition (Canis familiaris [5]): 2%; Inhibition (Canis familiaris [15]): 73%
23 | COc1cccc2c(N(C)c3ccccc3C)nc(Nc3ccccc3C)nc12 | 100 | – | inhibition [8]: 93%
24 | COc1ccc2nc(Nc3ccccc3C)nc(N(C)c3ccccc3)c2c1 | 510 | – | inhibition [8]: 46%
25 | Cc1ccccc1Nc1nc(N2CCCC2)nc2ccccc12 | 2260 | 17 | –
26 | COc1cccc2c(N(C)c3ccccc3)nc(N(C)c3ccccc3)nc12 | 74 | – | –
27 | CN(c1ccccc1)c1nc(N(C)c2ccccc2)c2ccsc2n1 | 1300 | – | Inhibition (Rattus norvegicus [6]): 14%
28 | Cc1ccccc1Nc1nc(N(C)c2ccccc2C)nc2ccccc12 | 2000 | 27 | –
29 | Cc1cc(F)ccc1Nc1nc(N(C)c2ccccc2)c2cc(OCCCN3CCOCC3)ccc2n1 | 370 | – | inhibition [8]: 5%
30 | Cc1ccccc1Nc1nc(Nc2ccccc2)c2ccsc2n1 | – | – | inhibition [16]: 27%
31 | COc1cccc2c(Nc3ccccc3C)nc(N(C)C)nc12 | 16000 | 37 | –
32 | Cc1ccccc1Nc1nc(Nc2ccccc2C)c2ccsc2n1 | – | – | inhibition [16]: 27%
33 | Cc1cc(F)ccc1Nc1nc(N(C)c2ccccc2)c2cc(O)ccc2n1 | 18 | – | ED50 (Rattus norvegicus [1]): 1.5 µmol/kg; Inhibition (Canis familiaris [2]): 0%; Inhibition (Canis familiaris [4]): 97%
34 | COc1cccc2c(N(C)c3ccccc3)nc(N)nc12 | 1200 | 13 | –
35 | Cc1ccccc1Nc1nc(N(C)c2ccc(O)cc2)c2ccccc2n1 | 19 | – | –
36 | CN(c1ccccc1)c1nc(N(C)c2ccccc2)c2sccc2n1 | 300 | – | –

Source: ChEMBL document CHEMBL1128472, “Reversible inhibitors of the gastric (H+/K+)-ATPase. 5. Substituted 2,4-diaminoquinazolines and thienopyrimidines” (J Med Chem, 1995)
